Measured values from ChEMBL document CHEMBL1133378, “Synthesis and evaluation of daunorubicin-paclitaxel dimers” (Bioorg Med Chem Lett, 2000).

Experiments:
Assay type in all cases: functional, cell-based
Details in all cases: Homo sapiens
MES-SA/Dx5 [1] = test: The compound was evaluated for the growth inhibition of Dx5 cell lines using MTT assay.
How it was run: (§1)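 MTT assay: MES-SA (uterine tumor) or P-gp-overexpressing MES-SA/Dx5 cells seeded at 80,000 cells/mL, grown 24 h at 37 C in humidified 5% CO2, then drug-exposed at serial dilutions for 72 h. MTT (5 mg/mL stock in PBS) added for 3 h, formazan dissolved in 0.1 N HCl-isopropanol, absorbance read at 570 nm. IC50 from plotted data, mean of 8-16 determinations.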

MES-SA = test: The compound was evaluated for the growth inhibition of MES-SA uterine tumor cell lines using MTT assay.; how it was run: as §1
MES-SA/Dx5 [2] = test: The compound was evaluated for the growth inhibition of Dx5 w/PSC cell lines using MTT assay.; how it was run: as §1

Compound	IC50 (MES-SA/Dx5 [1]) [nM]	IC50 (MES-SA) [nM]	IC50 (MES-SA/Dx5 [2]) [nM]
COc1cccc2c1C(=O)c1c(O)c3c(c(O)c1C2=O)C[C@@](O)(C(C)=O)C[C@@H]3OC1CC(NC(=O)c2ccccc2C(=O)NCCC(=O)O[C@@H]2C[C@@H]3OC[C@]3(OC(C)=O)C3[C@@H](OC(=O)c4ccccc4)[C@@]4(O)C[C@@H](OC(=O)[C@@H](O)[C@H](NC(=O)c5ccccc5)c5ccccc5)C(C)=C([C@H](OC(C)=O)C(=O)[C@]32C)C4(C)C)C(O)C(C)O1 (stereo partly specified)	16000	99	36
COc1cccc2c1C(=O)c1c(O)c3c(c(O)c1C2=O)C[C@@](O)(C(C)=O)C[C@@H]3OC1CC(NC(=O)CCCC(=O)NCCC(=O)O[C@@H]2C[C@@H]3OC[C@]3(OC(C)=O)C3[C@@H](OC(=O)c4ccccc4)[C@@]4(O)C[C@@H](OC(=O)[C@@H](O)[C@H](NC(=O)c5ccccc5)c5ccccc5)C(C)=C([C@H](OC(C)=O)C(=O)[C@]32C)C4(C)C)C(O)C(C)O1 (stereo partly specified)	> 50000	950	1100
COc1cccc2c1C(=O)c1c(O)c3c(c(O)c1C2=O)C[C@@](O)(C(C)=O)C[C@@H]3OC1CC(NC(=O)c2ccc(C(=O)NCCC(=O)O[C@@H]3C[C@@H]4OC[C@]4(OC(C)=O)C4[C@@H](OC(=O)c5ccccc5)[C@@]5(O)C[C@@H](OC(=O)[C@@H](O)[C@H](NC(=O)c6ccccc6)c6ccccc6)C(C)=C([C@H](OC(C)=O)C(=O)[C@]43C)C5(C)C)cc2)C(O)C(C)O1 (stereo partly specified)	10000	1000	1000
COc1cccc2c1C(=O)c1c(O)c3c(c(O)c1C2=O)C[C@@](O)(C(C)=O)C[C@@H]3OC1CC(NC(=O)CCCCC(=O)NCCC(=O)O[C@@H]2C[C@@H]3OC[C@]3(OC(C)=O)C3[C@@H](OC(=O)c4ccccc4)[C@@]4(O)C[C@@H](OC(=O)[C@@H](O)[C@H](NC(=O)c5ccccc5)c5ccccc5)C(C)=C([C@H](OC(C)=O)C(=O)[C@]32C)C4(C)C)C(O)C(C)O1 (stereo partly specified)	> 50000	2300	
COc1cccc2c1C(=O)c1c(O)c3c(c(O)c1C2=O)C[C@@](O)(C(C)=O)C[C@@H]3OC1CC(NC(=O)CCC(=O)NCCC(=O)O[C@@H]2C[C@@H]3OC[C@]3(OC(C)=O)C3[C@@H](OC(=O)c4ccccc4)[C@@]4(O)C[C@@H](OC(=O)[C@@H](O)[C@H](NC(=O)c5ccccc5)c5ccccc5)C(C)=C([C@H](OC(C)=O)C(=O)[C@]32C)C4(C)C)C(O)C(C)O1 (stereo partly specified)	> 50000	700	
COc1cccc2c1C(=O)c1c(O)c3c(c(O)c1C2=O)C[C@@](O)(C(C)=O)C[C@@H]3O[C@H]1C[C@H](N)[C@H](O)[C@H](C)O1 [DAUNORUBICIN]	2000	21	14
CC(=O)O[C@H]1C(=O)[C@@]2(C)C([C@H](OC(=O)c3ccccc3)[C@]3(O)C[C@H](OC(=O)[C@H](O)[C@@H](NC(=O)c4ccccc4)c4ccccc4)C(C)=C1C3(C)C)[C@]1(OC(C)=O)CO[C@@H]1C[C@@H]2O.COc1cccc2c1C(=O)c1c(O)c3c(c(O)c1C2=O)C[C@@](O)(C(C)=O)C[C@@H]3OC1CC(N)C(O)C(C)O1 (stereo partly specified) [MIXTURE OF DAUNORUBICIN AND PACLITAXEL]	1000	11	
CC(=O)O[C@H]1C(=O)[C@@]2(C)[C@H]([C@H](OC(=O)c3ccccc3)[C@]3(O)C[C@H](OC(=O)[C@H](O)[C@@H](NC(=O)c4ccccc4)c4ccccc4)C(C)=C1C3(C)C)[C@]1(OC(C)=O)CO[C@@H]1C[C@@H]2O [PACLITAXEL]	2700	0.6	0.3
